Assay [1] relates to Quadruplex RNA. Description: Displacement of Hoechst 33258 from DHX15 rG4 (unknown origin) at 100 uM measured after 15 mins by FID assay relative to control. It counts as nucleic-acid assay. In a few lines:
(§1)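 Fluorescent intercalator displacement on DHX15 rG4, dose-dependent, using thioflavin T or Hoechst 33258 (groove binder) as probe; displacement measured as loss of probe fluorescence.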

Assay [2] can be described thus: Inhibition of DHX15 mRNA translation in rabbit reticulocyte lysate transfected with DHX15-G4-WT-FL incubated for 15 mins by firefly luciferase assay. It counts as functional, subcellular, Oryctolagus cuniculus. The gist of the method:
(§2)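 Cell-free translation: in vitro transcribed firefly luciferase reporter RNAs carrying DHX15 5' region (WT or G4-deleted) incubated in rabbit reticulocyte lysate with analyte, dose-dependent; luciferase activity as translation read-out; IC50 from dose-response.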

For assay [3], the system named is Reticulocyte. Nature of the assay: Inhibition of DHX15 mRNA translation in rabbit reticulocyte lysate transfected with DHX15-G4-Del-FL at upto 50 uM incubated for 15 mins by firefly luciferase assay. It counts as functional, subcellular. The note with it: Oryctolagus cuniculus. The gist of the method: as §2
Assay [4] concerns the target Quadruplex RNA. Description: Binding affinity to DHX15 rG4 (unknown origin) assessed as dissociation constant measured after 320 secs by SPR analysis. It counts as nucleic-acid assay. (Surface plasmon resonance follows binding to a sensor surface in real time, without labels.)
A short description of assay [5]: Inhibition of DHX15 mRNA translation in rabbit reticulocyte lysate transfected with DHX15-G4-WT-FL at upto 50 uM incubated for 15 mins by firefly luciferase assay relative to control. Type of assay: functional, Oryctolagus cuniculus. The note with it: 0.25 h, up to 50 µM. In a few lines: as §2
The subject of assay [6] is Quadruplex RNA. Nature of the assay: Binding affinity to DHX15 rG4 (unknown origin) assessed as thermal stability by measuring change in melting temperature at 50 uM by circular dichroism method. It counts as nucleic-acid assay. The gist of the method: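 CD thermal melt of DHX15 rG4 with 50 μM analyte present; stabilization reported as ΔTm.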
Assay [7] concerns Quadruplex RNA. Description: Binding affinity to DHX15 rG4 (unknown origin) assessed as induction of RNA G quadruplex formation by measuring increase in intensity at 4 to 20 uM in presence of KCl by circular dichroism method. Type of assay: nucleic-acid assay. The conditions noted are these: dose 4-20 µM.
Assay [8] relates to Quadruplex RNA. Description: Displacement of ThT from DHX15 rG4 (unknown origin) at upto 100 uM measured after 15 mins by FID assay relative to control. Type of assay: nucleic-acid assay. The gist of the method:
as §1

Assay [9] can be described thus: Inhibition of DHX15 mRNA translation in rabbit reticulocyte lysate transfected with DHX15-G4-WT-FL at 10 uM incubated for 15 mins by firefly luciferase assay relative to control. Type of assay: functional. The conditions noted are these: Oryctolagus cuniculus, 0.25 h. The gist of the method:
as §2

Assay [10] has as its system Reticulocyte. Nature of the assay: Inhibition of DHX15 mRNA translation in rabbit reticulocyte lysate transfected with DHX15-G4-Del-FL at 10 uM incubated for 15 mins by firefly luciferase assay. Type of assay: functional, subcellular. The conditions noted are these: Oryctolagus cuniculus. In a few lines:
as §2

Each structure is given as a SMILES string. The source made the active and inactive calls. The rule behind the calls is not given here. Bounds are passed on as bounds.

In general, IC50 refers to the midpoint of a concentration-inhibition curve. The low end stands for greater potency in that assay, the high end for weaker potency in that assay. As usually defined, the inhibition is how much of the control response was suppressed. What is called Kd is the equilibrium constant for the complex coming apart. In general, ΔTm refers to the change in melting temperature against a reference sample.

Take `Nc1cc2[nH]c(=O)[nH]c2cc1N1CCCC1`: the Activity in assay [1] turned out to be 20%; in [8], 50%. This compound also came in with an IC50 in assay [2] of 22.9 µM. In [3], the inhibition entry was “inactive”. The Kd in [4] turned out to be 12.6 µM. Moreover, the “inhibition (INH)” value in assay [5] was 57%. Besides, the ΔTm in assay [6] was 3.6 °C. Moreover, the outcome in assay [7] was Active.
As to `CN(C)c1ccc(Nc2c3ccc(NC(=O)CCN4CCCC4)cc3nc3cc(NC(=O)CCN4CCCC4)ccc23)cc1`, 10 µM produced 67% inhibition in [9]. Also, in [10], the inhibition entry is “inactive”.
As to `O=C(O)[C@@H]1Cc2ccccc2CN1`, the dissociation constant (Kd) in [4] was greater than 100 µM.
As to `O=C(O)[C@H]1Cc2ccccc2CN1`, in assay [4], the Kd was greater than 100 µM.

(Values after ChEMBL document CHEMBL5532739, “Competitive Microarray Screening Reveals Functional Ligands for the DHX15 RNA G-Quadruplex” (ACS Med Chem Lett, 2024).)
